Two compounds from paper PMC7396962 (Xenobiotica; the fate of foreign compounds in biological …, 2020) can be followed below.

Data set [1] deals with MRPs. The data set is described as follows: Glucuronide excretion in HeLa1A1 cells with MK571. As to conditions: CA 10 μM, MK571 5 or 20 μM. It is filed as cell-based. A digest of the protocol:
(§1)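 HeLa cells overexpressing UGT1A1 grown in DMEM/10% FBS, seeded 2 × 10^5 cells/well and used near 90% confluence after HBSS washes. Exposed at 37 °C to test compound 10 μM in HBSS with inhibitor 5 or 20 μM or vehicle. Medium sampled at 0.5, 1, 1.5 and 2 h; cells lysed at 2 h in 50% methanol. Excretion rate, CLapp (ER/intracellular concentration) and fmet calculated; triplicate.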

Data set [2] has as its target T1, BCRP (Homo sapiens, UniProt Q9UNQ0).
T1 sequence (Q9UNQ0 1-655): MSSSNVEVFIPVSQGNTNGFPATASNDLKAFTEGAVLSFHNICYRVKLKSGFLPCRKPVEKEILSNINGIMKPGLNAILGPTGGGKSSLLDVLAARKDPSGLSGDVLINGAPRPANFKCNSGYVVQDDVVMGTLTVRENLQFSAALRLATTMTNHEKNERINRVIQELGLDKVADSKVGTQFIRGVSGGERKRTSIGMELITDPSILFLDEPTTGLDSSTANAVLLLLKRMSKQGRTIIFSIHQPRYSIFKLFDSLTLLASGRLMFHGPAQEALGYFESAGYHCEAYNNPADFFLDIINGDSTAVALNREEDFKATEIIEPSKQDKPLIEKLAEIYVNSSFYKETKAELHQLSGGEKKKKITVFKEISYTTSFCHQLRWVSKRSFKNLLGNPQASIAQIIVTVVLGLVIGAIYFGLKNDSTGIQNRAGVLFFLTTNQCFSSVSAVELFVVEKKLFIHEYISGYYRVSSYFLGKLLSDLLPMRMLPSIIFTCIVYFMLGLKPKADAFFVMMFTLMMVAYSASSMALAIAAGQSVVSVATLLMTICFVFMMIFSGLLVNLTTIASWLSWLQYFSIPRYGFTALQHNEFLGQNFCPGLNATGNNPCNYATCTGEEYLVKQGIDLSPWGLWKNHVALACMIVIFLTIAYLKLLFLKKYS
The experiment in a line: Glucuronide excretion in HeLa1A1 cells with DIPY. Type of data set: cell-based. Conditions: CA 10 μM, DIPY 5 or 20 μM. A digest of the protocol: as §1

Take `CN(C)C(=O)CCSC(SCCC(=O)O)c1cccc(/C=C/c2ccc3ccc(Cl)cc3n2)c1` (centres unmarked) [MK571]: in data set [1], the fmet value entry is “significant reduction” and the “intracellular accumulation of glucuronide” value is listed as “elevated”.
In the case of `OCCN(CCO)c1nc(N2CCCCC2)c2nc(N(CCO)CCO)nc(N3CCCCC3)c2n1` [DIPY, dipyridamole], in data set [2], the CA-O-glucuronide excretion entry is listed as “moderate decrease”, the fmet values entry is “significant decrease” and the “intracellular amounts of glucuronide levels” value is on record as “statistical increase”.
